According to publication PMC4122523 (Biomedical chromatography : BMC, 2013):
Blank lines part the entries; values can stand above or below the compound they belong to.

Key:
[1] = Stability of stock solutions; format: physicochemical; settings: 12 h at room temperature and a week at −20 °C
Outline: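 Stock solutions: analyte 1.0 mg/mL in water, aripiprazole internal standard 1 mg/mL in methanol. Held 12 h at room temperature, and tested daily over 1 week during storage at −20 °C. Compared against freshly prepared standards by UPLC/MS/MS.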

[2] = ref Seminerio et al., 2012b, cited from earlier work
[3] = system: both subtypes of sigma receptors; settings: radioligand binding; ref Seminerio et al., 2012b; cited from earlier work
[4] = system: cocaine-induced convulsions; settings: mice, toxic dose of cocaine; ref Seminerio et al., 2012b; cited from earlier work
[5] = system: METH-induced dopaminergic neurotoxicity and hyperthermia; settings: Swiss Webster mice, intraperitoneal; ref Seminerio et al., 2012a; cited from earlier work
[6] = Stability of AZ66 in rat plasma at various storage conditions; format: in vitro ADME
Outline: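 Rat plasma QC samples at 10, 400 and 3000 ng/mL, six replicates each. Conditions: three freeze–thaw cycles at −20 °C; −20 °C for 30 days; room temperature for 12 h; processed extracts held in the autosampler at 25 °C for 24 h. Analysed by chloroform liquid–liquid extraction and UPLC/MS/MS with aripiprazole internal standard. Compared against freshly prepared standards; bias = 100×(measured−actual)/actual.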

[7] = Intravenous pharmacokinetic study in rats; format: in vivo, male Sprague–Dawley rats; settings: rat
Outline: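 Male Sprague–Dawley rats (n = 6, 260–280 g), fasted overnight, given water after dosing and food from 4 h post-dose. Single 5 mg/kg i.v. dose via jugular-vein cannula. Blood (0.15 mL) drawn via cannula pre-dose and at 2–480 min and 12–42 h. Plasma separated at 10,000 g, 10 min, 4 °C, and stored at −20 °C. Chloroform extraction with aripiprazole internal standard, UPLC/MS/MS, then non-compartmental analysis.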

[8] = system: METH-induced memory impairment; settings: mouse; ref Seminerio et al., 2012a; cited from earlier work
[9] = system: neurotoxic and stimulant effects of METH; settings: mouse; ref Kaushal et al., 2011, 2012; cited from earlier work
[10] = processed plasma samples, auto-sampler 24 h (25 °C), spiked 10 ng/mL
[11] = processed plasma samples, auto-sampler 24 h (25 °C), spiked 400 ng/mL
[12] = rat plasma, long-term 30 days (−20 °C), spiked 10 ng/mL
[13] = rat plasma, long-term 30 days (−20 °C), spiked 400 ng/mL
[14] = rat plasma, long-term 30 days (−20 °C), spiked 3000 ng/mL
[15] = rat plasma, short-term 12 h (25 °C), spiked 10 ng/mL
[16] = rat plasma, short-term 12 h (25 °C), spiked 400 ng/mL
[17] = rat plasma, short-term 12 h (25 °C), spiked 3000 ng/mL
[18] = rat plasma, three freeze–thaw cycles (−20 °C), spiked 400 ng/mL
[19] = rat plasma, three freeze–thaw cycles (−20 °C), spiked 3000 ng/mL
[20] = male, Sprague-Dawley, plasma, iv, 5 mg/kg

Stability of stock solutions [1]: stable
Compound: O=C1CCc2ccc(OCCCCN3CCN(c4cccc(Cl)c4Cl)CC3)cc2N1 [IS, aripiprazole, reference compound]

Stability in reconstituted samples in the auto-sampler ([6]; 25 °C for 24 h): stable | Bias [6, 10]: 1.7% | Measured concentration [6, 10]: 10.1 ± 0.2 ng/mL | Bias [6, 11]: 0.8% | Measured concentration [6, 11]: 403.2 ± 18.6 ng/mL | Measured concentration ([6]; processed plasma samples, auto-sampler 24 h (25 °C), spiked 3000 ng/mL): 3222 ± 79.4 ng/mL | Bias [6, 12]: 0.3% | Measured concentration [6, 12]: 10.2 ± 0.4 ng/mL | Bias [6, 13]: −0.4% | Measured concentration [6, 13]: 402.4 ± 7.1 ng/mL | Bias [6, 14]: −0.6% | Measured concentration [6, 14]: 3028 ± 55.0 ng/mL | Bias [6, 15]: 1.3% | Measured concentration [6, 15]: 10.2 ± 0.2 ng/mL | Bias [6, 16]: −0.5% | Measured concentration [6, 16]: 401.4 ± 3.5 ng/mL | Bias [6, 17]: 1.0% | Measured concentration [6, 17]: 3015 ± 30.6 ng/mL | Measured concentration ([6]; rat plasma, three freeze–thaw cycles (−20 °C), spiked 10 ng/mL): 10.2 ± 0.7 ng/mL | Bias [6, 18]: −0.6% | Measured concentration [6, 18]: 396.1 ± 12.7 ng/mL | Bias [6, 19]: 0.2% | Measured concentration [6, 19]: 2990 ± 42.9 ng/mL | Short-term stability in rat plasma ([6]; room temperature for 12 h (25 °C)): stable | Freeze–thaw stability in rat plasma ([6]; three freeze–thaw cycles, 10, 400 and 3000 ng/mL): stable | Long-term stability in rat plasma ([6]; −20 °C for 30 days): stable | Cmax [7, 20]: 1200 ± 200 ng/mL | MRT [7, 20]: 7.6 ± 0.7 h | Vd [7, 20]: 30.1 ± 3.6 L/kg | clearance [7, 20]: 43.3 mL/min/kg | half-life [7, 20]: 7.9 ± 0.3 h | CL (total clearance) ([7]; i.v. 5 mg/kg, n=6, mean ± SD): 43.3 ± 6.7 mL/min/kg | Stability of stock solutions [1]: stable
Compound: CC(CCCn1c(=O)sc2cc(F)ccc21)N1CCN(C2CCCCC2)CC1 (stereo not shown) [AZ66, 3-[4-(4-cyclohexylpiperazin-1-yl)pentyl]-6-fluorobenzo[d] thiazole-2(3H)-one]
in vitro half-life compared with CM156 ([2]; in vitro): appreciably longer half-life | affinity for both subtypes of sigma receptors [3]: high nanomolar affinity | selectivity over a wide battery of CNS targets [3]: highly selective | attenuation of cocaine-induced convulsions [4]: significantly attenuate convulsions | effect on METH-induced dopaminergic neurotoxicity [5]: attenuate | effect on METH-induced hyperthermia [5]: attenuate | effect on memory impairment caused by repeated intake of METH [8]: attenuated the memory impairment

Compound: S=c1sc2ccccc2n1CCCCN1CCN(C2CCCCC2)CC1 [CM156, 3-[4-(4-cyclohexylpiperazin-1-yl)butyl]benzo[d]thiazole-2(3H)-thione]
in vitro half-life ([2]; rat liver microsomes): 4.62 min | effect on neurotoxic effects of METH [9]: attenuated | effect on stimulant effects of METH [9]: attenuated

Compound: c1ccc(CCN2CCCCC2)cc1 [AC927]
effect on neurotoxic effects of METH [9]: attenuated | effect on stimulant effects of METH [9]: attenuated
